Stability, inhibition and IC50 data for twelve molecules are collected here from ChEMBL document CHEMBL2016575, “The chemical synthesis of metabolically stabilized 2-OMe-LPA analogues and preliminary studies of their inhibitory activity toward autotaxin” (Bioorg Med Chem Lett, 2012).

System in one data set: not listed separately
Kind of data set: Metabolic stability of the compound assessed as reduction in dephosphorylation at […] after 24 hrs by phosphomolybdate blue assay in presence of bovine intestinal mucosal alkaline phosphatase. In kind it is ADME. The settings on record: cattle, isolated protein. The procedure, abridged: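 Substrate incubated with the phosphatase at 37 °C for 24 h. Dephosphorylation is followed by quantifying liberated inorganic phosphate with a modified phosphomolybdate blue assay.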
For the molecule `CCCCCCCC/C=C\CCCCCCCC(=O)OCC(COP(=O)(O)O)OC` (stereo not given), the Stability result is recorded as “Stable”.

On to `CCCCCCCC/C=C\CCCCCCCC(=O)OC[C@@H](O)COP(=O)(O)O` [LYSOPHOSPHATIDIC ACID], for which the Stability result is given as “Unstable”.

Turning to `CCCCCCCCCCCCCCCCCC(=O)OC[C@@H](O)CC(Br)P(=O)(O)O` (stereo not given in full), the Stability result is listed as “Stable”.

The target in a further data set is T1, Autotaxin (Homo sapiens, UniProt Q13822). Briefly: Inhibition of human recombinant autotaxin expressed in insect Sf9 cells using FS-3 as substrate at 1 uM preincubated for 10 mins prior substrate addition measured up to 60 mins by FRET-based analysis.
Conditions: not given
As a reminder, the inhibition is the relative decrease from the control value, in per cent. With `CCCCCCCC/C=C\CCCCCCCC(=O)OCC(COP(=O)(O)O)OC` (stereo not given), the inhibition is 81.3%.

For `CCCCCCCC/C=C\CCCCCCCC(=O)OCC(COP(=O)(O)S)OC` (stereo not given), the inhibition worked out at 77.8%.

For `CCCCCCCCCCCC(=O)OCC(COP(=O)(O)O)OC` (stereo not given), the inhibition is 45.5%.

Turning to `CCCCCCCCCCCCCCCC(=O)OCC(COP(=O)(O)S)OC` (stereo not given), the inhibition stood at 64.7%.

As for `CCCCCCCCCCCCCCCCCC(=O)OCC(COP(=O)(O)O)OC` (stereo not given), the inhibition amounted to 49.7%.

On to `CCCCCCCCCCCCCCCC(=O)OCC(COP(=O)(O)O)OC` (stereo not given), for which the inhibition was 74.5%.

As for `CCCCCCCCCCCCCCCCCC(=O)OCC(COP(=O)(O)S)OC` (stereo not given), the inhibition amounted to 35.5%.

Regarding `CCCCCCCCCCCCCC(=O)OCC(COP(=O)(O)S)OC` (stereo not given), the inhibition was found to be 62.3%.

Consider `CCCCCCCCCCCC(=O)OCC(COP(=O)(O)S)OC` (stereo not given), for which the inhibition is 36.7%.

For the molecule `CCCCCCCCCCCCCCCCCC(=O)OC[C@@H](O)CC(Br)P(=O)(O)O` (stereo not given in full), the inhibition is 86.1%.

For `CCCCCCCCCCCCCC(=O)OCC(COP(=O)(O)O)OC` (stereo not given), the inhibition turned out to be 57.7%.

The next data set concerns the target T1, Autotaxin. Kind of data set: Inhibition of human recombinant autotaxin expressed in insect Sf9 cells using FS-3 as substrate preincubated for 10 mins prior substrate addition measured up to 60 mins by FRET-based analysis.
Conditions: not given
For orientation: IC50 means the concentration at which inhibition is half-maximal. In the case of `CCCCCCCC/C=C\CCCCCCCC(=O)OCC(COP(=O)(O)O)OC` (stereo not given), the IC50 is 220 nM.

Turning to `CCCCCCCC/C=C\CCCCCCCC(=O)OCC(COP(=O)(O)S)OC` (stereo not given), the IC50 came to 356 nM.

For `CCCCCCCCCCCC(=O)OCC(COP(=O)(O)O)OC` (stereo not given), the IC50 came to 1200 nM.

For `CCCCCCCCCCCCCCCC(=O)OCC(COP(=O)(O)S)OC` (stereo not given), the IC50 turned out to be 512 nM.

Consider `CCCCCCCCCCCCCCCCCC(=O)OCC(COP(=O)(O)O)OC` (stereo not given), for which the IC50 turned out to be 1010 nM.

For `CCCCCCCCCCCCCCCC(=O)OCC(COP(=O)(O)O)OC` (stereo not given), the IC50 came out at 361 nM.

`CCCCCCCCCCCCCCCCCC(=O)OCC(COP(=O)(O)S)OC` (stereo not given): the IC50 turned out to be 2420 nM.

Turning to `CCCCCCCCCCCCCC(=O)OCC(COP(=O)(O)S)OC` (stereo not given), the IC50 amounted to 596 nM.

On to `CCCCCCCCCCCC(=O)OCC(COP(=O)(O)S)OC` (stereo not given), for which the IC50 was 2410 nM.

As for `CCCCCCCCCCCCCCCCCC(=O)OC[C@@H](O)CC(Br)P(=O)(O)O` (stereo not given in full), the IC50 turned out to be 170 nM.

Take `CCCCCCCCCCCCCC(=O)OCC(COP(=O)(O)O)OC` (stereo not given): the IC50 came to 704 nM.
